Screening data (PubChem)
Sampled rows, rich in hits. Any-hit rate of the full collection: about 0.97%.
GASC-1 inh = inhibitors of human GASC-1 (JMJD2C) demethylase; AID 2099; GST-JMJD2C(1-420) H3K9me3 demethylation, DELFIA europium; inhibition, % at 2.35 µM; Q9H3R0; 330,000 tested, 0.069% active;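 active = more than half of a compound's replicate wells show inhibition beyond 50%, single wells judged on their own value; inconclusive = some, but no more than half, of replicates pass 50% inhibition; inactive = no replicate passes 50% inhibition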;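 also: signal counts dimethyl H3K9 product captured on neutravidin plate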
UCH37 DUB inh = inhibitors of human deubiquitinating enzyme UCH37. Q9Y5K5. purified proteasome/UCH37, Ub-AMC cleavage fluorescence. inhibition, % (no concentration beside the values). 330,000 tested, 0.33% active;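 active = mean inhibition over replicate wells above about 20%, limit read from the data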
Target sequence (Q9Y5K5 whole entry, looked up): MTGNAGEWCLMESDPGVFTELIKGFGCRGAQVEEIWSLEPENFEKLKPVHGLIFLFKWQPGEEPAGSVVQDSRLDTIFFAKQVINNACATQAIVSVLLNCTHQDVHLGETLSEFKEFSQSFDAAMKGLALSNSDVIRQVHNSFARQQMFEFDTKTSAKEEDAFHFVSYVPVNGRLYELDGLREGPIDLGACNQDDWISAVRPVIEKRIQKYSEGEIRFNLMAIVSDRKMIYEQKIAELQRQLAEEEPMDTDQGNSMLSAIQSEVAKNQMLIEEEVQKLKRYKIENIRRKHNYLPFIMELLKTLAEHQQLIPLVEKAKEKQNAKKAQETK
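system = Proteasome-associated human UCH37 deubiquitinase | amount = 0.15 nM proteasome as dispensed | medium = pH 7.4 Tris-HCl (50 mM) with ovalbumin, ATP-MgCl2, DTT | incubation = 30 min preincubation with enzyme, 25 min cleavage at room temperature | detection = AMC fluorescence 355/460 nm | read-out basis = percent inhibition | controls = no-proteasome and no-compound wells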
A3G deaminase = APOBEC3G (human) deaminase inhibition; AID 493012; 330,000 tested, 0.28% active; recombinant A3G, ssDNA deamination FAM/TAMRA fluorescence; inhibition, % at 20 µM; Q9HC16;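 active = inhibition of at least 40% at 20 µM, with no more than 30% in the related APOBEC3A deaminase screen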
A3A deaminase = blocks human APOBEC3A ssDNA deamination; P31941; inhibition, % at 20 µM; 330,000 tested, 0.41% active; recombinant A3A, FAM/TAMRA ssDNA deamination fluorescence;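 active = at least 40% inhibition at 20 µM here, with at most 30% in a related deaminase screen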
Target sequence (P31941 whole entry, looked up): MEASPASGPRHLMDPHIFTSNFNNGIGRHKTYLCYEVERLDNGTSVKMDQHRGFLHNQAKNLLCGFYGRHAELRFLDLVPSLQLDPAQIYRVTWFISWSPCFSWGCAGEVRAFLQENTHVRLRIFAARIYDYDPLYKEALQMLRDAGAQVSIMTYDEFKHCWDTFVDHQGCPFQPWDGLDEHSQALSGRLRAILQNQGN
UCH37 reconfirm = UCH37 Ub-AMC cleavage inhibition, confirmed; shares compounds with UCH37 DUB inh; 480 tested, 27% active; AID 624100; Proteasome-bound UCH37, Ub-AMC cleavage fluorescence; inhibition, % at 20 µM;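 active = average inhibition over replicates above about 50%, so the earlier screening hit is confirmed, limit read from the data; inactive = the rest, counted as false positives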;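 also: based on cleavage rate fitted by regression over a 30 min kinetic read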
Each line names hits and unclear results; the compound was inactive in the other large screens (follow-up assays come after a bar, where shown).

Cn1c(SC(C(=O)Nc2ccc(F)cc2)c2ccccc2)nc2ccccc21 (stereo not given)	UCH37 DUB inh 45.0 | UCH37 reconfirm inactive
Fc1cccc(F)c1C=NNC(=S)Nc1cccnc1	none (no result: GASC-1 inh, A3G deaminase, A3A deaminase)
CC(=O)N1C(=O)/C(=C2\SC(=S)N(c3c(C)n(C)n(-c4ccccc4)c3=O)C2=O)c2ccccc21	UCH37 DUB inh 25 (no result: A3G deaminase, A3A deaminase) | UCH37 reconfirm inactive
COc1cc(C=NNC(=O)c2ccc(CSc3nncn3C)cc2)cc(OC)c1O	none (no result: GASC-1 inh, A3G deaminase, A3A deaminase)
Cc1cc(N2CCCC2)ccc1C=Nn1cnnc1	none (no result: GASC-1 inh, A3G deaminase, A3A deaminase)
C=CCN1C(=O)CSC1=NN=Cc1cccc([N+](=O)[O-])c1	none (no result: GASC-1 inh, A3G deaminase, A3A deaminase)
CCSC1=C(C#N)C2(CCCC2)C(C#N)=C(N)N1	UCH37 DUB inh 43.2 | UCH37 reconfirm inactive
O=C1C=C(Nc2ccccc2O)c2ccccc2C1=O	UCH37 DUB inh 81 | UCH37 reconfirm 85
S=c1[nH]nc(-c2cc(-c3ccccc3)n[nH]2)n1N=Cc1cccs1	none (no result: GASC-1 inh, A3G deaminase, A3A deaminase)
Cc1ccc(C(C[N+](=O)[O-])c2c(C)[nH]n(-c3ccccc3)c2=O)cc1 (stereo not given)	GASC-1 inh inconclusive, UCH37 DUB inh 52.5 | UCH37 reconfirm inactive
O=C1C=C(NCc2ccccc2)c2ccccc2C1=O	UCH37 DUB inh 53 (no result: A3G deaminase, A3A deaminase) | UCH37 reconfirm inactive
O=C(O)c1cccc(-n2cccc2/C=C2/NC(=O)N(c3cccc(Cl)c3)C2=O)c1	none
Cc1ccc(S(=O)(=O)NN=Cc2c(C)nn(-c3ccccc3)c2C)cc1	none (no result: GASC-1 inh, A3G deaminase, A3A deaminase)
COc1ccc2ccccc2c1C=NNC(=O)c1ccccc1F	none (no result: GASC-1 inh, A3G deaminase, A3A deaminase)
CCCCCCCCn1ccc(=N)cc1	none
CN(C)CCOC(=O)C1(c2ccccc2)CCCC1	none
O=[N+]([O-])c1ccc(O)c(C=NNc2ccc(S(=O)(=O)O)cc2)c1	UCH37 DUB inh 25 (no result: GASC-1 inh, A3G deaminase, A3A deaminase) | UCH37 reconfirm inactive
CCOC(=O)N1CCN(C2=C(NS(=O)(=O)c3ccc(NC(C)=O)cc3)C(=O)c3ccccc3C2=O)CC1	UCH37 DUB inh 29.6 | UCH37 reconfirm inactive
COc1ccc(C=NNC(=O)c2c(C)nc3ccc(Br)cn23)cc1	none (no result: GASC-1 inh, A3G deaminase, A3A deaminase)
O=C1CCCC2=C1C(c1ccc3c(c1)OCO3)c1c([nH]n(-c3ccccc3)c1=O)N2 (stereo not given)	UCH37 DUB inh 31.8 | UCH37 reconfirm inactive
CN(C)/C=C1/NC(=S)NC1=O	UCH37 DUB inh 27 | UCH37 reconfirm inactive
CC(=O)Oc1c(Br)cc(N(C(C)=O)S(=O)(=O)c2ccccc2)c2ccccc12	UCH37 DUB inh 35.8 | UCH37 reconfirm inactive
CCc1ccc(C=NNC(=O)c2cc(-c3ccncc3)nc3ccccc23)s1	none (no result: GASC-1 inh, A3G deaminase, A3A deaminase)
COc1ccc([C@H]2CC(=O)C=C(c3ccc(-c4ccccc4)c(F)c3)C2)cc1OC	UCH37 DUB inh 41.0 | UCH37 reconfirm inactive
CCn1c(-c2sc(-c3ccccc3)nc2C)n[nH]c1=S	none
CC(C)[C@H](NC(=O)NC1CCCC1)C(=O)O	none
CN(C)c1ccc(C=NNC(=O)c2ccc(Cn3cc(Cl)cn3)cc2)cc1	none (no result: GASC-1 inh, A3G deaminase, A3A deaminase)
O=c1c2c3c(sc2ncn1N=Cc1cccnc1)CCCC3	none (no result: GASC-1 inh, A3G deaminase, A3A deaminase)
N#C/C(=C\c1ccc(N2CCCCC2)o1)C(N)=O	UCH37 DUB inh 30.5 | UCH37 reconfirm inactive
Cc1ccc(N2CC(C(=O)NCCC3=CCCCC3)CC2=O)cc1 (stereo not given)	UCH37 DUB inh 41 | UCH37 reconfirm 55
CN(C)CC/C=C1/c2ccccc2COc2ccccc21	none (no result: UCH37 DUB inh, A3G deaminase, A3A deaminase)
COc1ccc(C)cc1NC(=O)CC(C)=NNC(=O)Cc1cccc2ccccc12	none (no result: GASC-1 inh, A3G deaminase, A3A deaminase)
CC(C)C(=NNS(=O)(=O)c1ccc(Br)cc1)c1cccs1	none (no result: GASC-1 inh, A3G deaminase, A3A deaminase)
O=C1C2C3C=CC(C4CC34)C2C(=O)N1N=Cc1ccc([N+](=O)[O-])s1 (stereo not given)	none (no result: GASC-1 inh, A3G deaminase, A3A deaminase)
COC(=O)C1=C(C(=O)OC)[C@@H]2N(C)c3ccccc3[C@@]23C[C@@H](C(=O)OC)N(C(=O)CC(C)C)C3=N1	UCH37 DUB inh 42 | UCH37 reconfirm inactive
COc1ccccc1C1/C(=C(\O)c2ccc3c(c2)OCCO3)C(=O)C(=O)N1CCCn1ccnc1 (stereo not given)	UCH37 DUB inh 42.4 | UCH37 reconfirm inactive
Cc1cc(N=C/C=C2\N(C)c3ccccc3C2(C)C)n(CCC#N)n1	none (no result: GASC-1 inh, A3G deaminase, A3A deaminase)
CC1SC(=NN=Cc2ccco2)N(Cc2ccccc2)C1=O (stereo not given)	none (no result: GASC-1 inh, A3G deaminase, A3A deaminase)
CCOC(=O)/C(C#N)=C\c1ccc(CC)s1	none
O=C(C[n+]1ccc(C=NO)cc1)N(Cc1ccccc1)Cc1ccccc1	none (no result: GASC-1 inh, A3G deaminase, A3A deaminase)
CCC(=O)N(CC)C1=C(O)c2ccccc2C(=O)C1=O	UCH37 DUB inh 37.0 | UCH37 reconfirm inactive
Cn1cc(/C=C/c2cc[n+](C)cc2)c2cc(F)ccc21	UCH37 DUB inh 28 (no result: A3G deaminase, A3A deaminase) | UCH37 reconfirm inactive
Cc1ccc(-c2ccc(C=NNC(=O)c3cc4c(ccc5ccccc54)o3)o2)cc1[N+](=O)[O-]	none (no result: GASC-1 inh, A3G deaminase, A3A deaminase)
